Assay outcomes as filed in PubChem BioAssay.
In the library only some 8.8% were active in any assay of this set; here they are far more common.
M1 antagonist: antagonists of rat M1 muscarinic receptor | Muscarinic acetylcholine receptor M1 (Rattus norvegicus), P08482 | CHO-M1 cells, Fluo-4 calcium, ACh EC80 antagonist mode; hits give low values | B-score at 10 µM | 64,000 compounds, 3.4% hits;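 active = calcium fluorescence response, raw or row-and-column corrected B-score, differing from the plate sample mean either way at a set confidence level, mostly lower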
M1 ag: M1 muscarinic receptor agonists, primary screen, CHO-M1 cells, Fluo-4 calcium, agonist mode | Muscarinic acetylcholine receptor M1 | AID 626, 2007 | Fluo-4 calcium fluorescence; hits give high values | B-score at 10 µM | 64,000 compounds, 3% hits;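 active = fluorescence rise, raw or as B-score row- and column-corrected plate score, outside the 99.7% band of its plate's samples, either direction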
S1P1 ag-PAM: S1P1 agonists and agonism potentiators, primary screen, cell-based, primary and confirmation screens, CRE-bla reporter | S1P1 CRE-bla cells, forskolin, beta-lactamase FRET, potentiator mode; S1P1 agonist co-added at EC20, 2 nM; 100% = saturating reference agonist, 0% = basal | activation, % at 9.5 µM | AID 449, 2006 | Sphingosine 1-phosphate receptor 1 (Homo sapiens), P21453 | 56,000 compounds, 0.57% hits;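 active = activation above a cutoff set at the mean activation of all tested compounds plus 3 SD, cut at about 54% in these data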;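 also: forskolin at 4 µM as EC80 and the EC20 agonist is SEW2871; 100% = SEW2871 at its EC100 plus forskolin at EC80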
S1P3 ag: human S1P3 receptor agonists, primary screen, cell-based, primary and confirmation, NFAT-BLA reporter. Sphingosine 1-phosphate receptor 3 (Homo sapiens), Q99500. S1P3 NFAT-BLA reporter cells, agonism, FRET ratio; relative to 1 µM S1P, basal subtracted. activation, % at 4.5 µM. 60,000 compounds, 0.1% hits. AID 373, 2006;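 active = activation above the screen-wide mean plus 3 SD, cut at about 4.5% in these data, passing the limit was not always enough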
Target sequence (Q99500 whole entry, looked up): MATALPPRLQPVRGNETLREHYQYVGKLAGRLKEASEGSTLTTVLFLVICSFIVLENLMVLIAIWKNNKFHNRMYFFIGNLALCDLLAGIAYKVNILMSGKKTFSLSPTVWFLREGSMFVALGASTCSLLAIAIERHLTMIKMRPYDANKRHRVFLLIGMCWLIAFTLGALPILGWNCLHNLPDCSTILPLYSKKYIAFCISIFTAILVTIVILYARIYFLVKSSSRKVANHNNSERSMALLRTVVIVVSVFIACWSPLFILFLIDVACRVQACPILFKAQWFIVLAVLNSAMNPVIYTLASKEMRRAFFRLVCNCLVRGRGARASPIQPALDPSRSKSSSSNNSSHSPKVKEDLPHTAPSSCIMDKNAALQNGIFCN
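Material: Human S1P3 NFAT-BLA reporter CHO cells | Incubation: Overnight plating, 4 h compound 37 °C, 2 h substrate RT | Signal: FRET β-lactamase substrate fluorescence, excitation 405 nm, 460/535 nm emission ratio, background-subtracted | Compound: 4.5 µM final, single dose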
SF-1 act: activators of human SF-1, primary screen, cell-based, CHO-K1, Gal4-SF-1 LBD, luciferase luminescence; Steroidogenic factor 1 (Homo sapiens), Q13285; CHO-K1 Gal4-SF-1 LBD luciferase reporter; % increase over DMSO SF-1-specific signal; activation, % at 10 µM; 65,000 compounds, 1.9% hits; AID 522, 2006;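 active = activation above the mean activation of all tested compounds plus 3 SD, cut at about 50% in these data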
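Test system: CHO-K1 cells co-transfected with Gal4 DBD–human SF-1 LBD, 5xGal4 luciferase reporter. Quantity: 4,000 cells per well. Compound: 10 µM only. Incubation: compound added 1 h post-seeding, 20 h exposure at 37 °C, 5% CO2. Detection: SteadyLite luciferase luminescence. Replication: one test per compound.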
RORA act: activators of orphan receptor RORA, primary screen, cell-based, luminescence. activation, % at 10 µM. Nuclear receptor ROR-alpha (Homo sapiens), P35398. AID 560, 2006. 65,000 compounds, 1.5% hits. CHO-K1 Gal4-RORA LBD luciferase reporter; percent increase over mock-subtracted basal signal;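 active = activation above the mean of all tested compounds plus 3 SD, cut at about 49% in these data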;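 also: 0% = DMSO-treated RORA cells and 100% = added signal equal to DMSO minus mock-transfected cells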
M1 ag confirm: rat M1 muscarinic receptor agonists, confirmation, CHO-M1 cells, Fluo-4 calcium, duplicate retest | 1,700 compounds, 19% hits | fluorescence change (max-min) at 10 µM | shares compounds with M1 ag | Fluo-4 calcium fluorescence, agonist mode; actives lie on both sides;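 active = fluorescence change differs from the solvent-only DMSO control mean at a set confidence level in both duplicate runs; inconclusive = differs from solvent-only control mean in just one of two runs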;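 also: an EC20 dose of acetylcholine follows compound addition during the same imaging run; raw fluorescence intensity difference in instrument units with no normalization to controls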
M4 ag counter: agonist activity at rat M4 receptor, confirmation, counter-screen for M1 allosteric modulator project, cell-based, agonist mode; shares compounds with M1 ag; CHO M4/Gqi5 cells, Fluo-4 calcium fluorescence; actives lie on both sides; fluorescence change (max-min) at 10 µM; 1,700 compounds, 9% hits;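 active = fluorescence change differing from the plate's solvent-only control wells at 99.7% confidence in both duplicates, whether higher or lower; inconclusive = differs from solvent controls in only one of two duplicates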
An asterisk follows results filed as active; ? = inconclusive; . = not tested or not shown.

SMILES	M1 antagonist	M1 ag	S1P1 ag-PAM	S1P3 ag	SF-1 act	RORA act	M1 ag confirm	M4 ag counter
O=c1c2ccccc2c(C=Nc2ccc(Cl)cn2)c(O)n1-c1cc(Cl)ccc1N1CCOCC1	0.49	15*	23	-1	-16	-11	-10	-11
COc1ccc(NC(=O)c2ccco2)cc1N	0.83	-0.35	6	-1	49	15	.	.
CN1CC=C2C(C#N)=C(N)C(C#N)(C#N)C(CCc3ccccc3)C2C1 (stereo not given)	-1.1	18*	2	0	8	4	91*	37
CCC(Sc1nnc(-c2ccc(C)c(Cl)c2)n1CC)C(=O)Nc1nccs1 (stereo not given)	-0.099	5.2*	29	-2	18	-1	-13	-55
O=C(O)c1ccccc1S	0.4	-0.61	-7	0	1	2	.	.
COc1cccc(OCCn2cc(C(=O)c3ccco3)c3ccccc32)c1	-0.058	5*	.	-1	-18	5	-19	-39
CC1(C)Oc2ccc(NC(=O)C3COc4ccccc4O3)cc2O1 (stereo not given)	-0.3	0.0013	-1	0	35	43	.	.
COc1ccc(C(=O)Nc2ccccc2C(=O)NCc2ccco2)cc1OC	-0.87	6.6*	-42	0	7	-9	-2.9	-25
O=C(Nc1ccccc1N1CCN(C(=O)c2ccc(Cl)cc2)CC1)c1ccc2c(c1)OCO2	0.014	-2.2*	2	0	27	4	-26	-28
Cc1cc2c(c(=O)o1)C1(C(=O)N(CC(=O)O)c3ccccc31)C(C#N)=C(N)O2 (stereo not given)	-0.11	18*	-16	-1	-13	-6	60*	54
Cc1ccc(CS(=O)(=O)CCC(=O)NCc2cccs2)cc1	0.56	4*	15	0	-4	3	-21	-39
Cc1nn(C)c(C)c1NC(=O)CN1CCC(O)(c2ccc3c(c2)OCO3)CC1	-0.48	-0.6	8	0	4	18	.	.
Cn1c(=O)c2c(nc(SCCN3CCOCC3)n2Cc2ccc(F)cc2)n(C)c1=O	0.81	0.34	2	-1	-2	10	.	.
CCOC(=O)c1nc(N2CCN(C(=O)OCC)CC2)c2c3c(sc2n1)CCCC3	-0.45	9.2*	-31	-1	11	19	?	-63
O=C(CCc1nc2ccccc2c(=O)[nH]1)N1CCN(C/C=C/c2ccccc2)CC1	-0.84	9.4*	21	-2	-36	-32	31	-25
CCn1c(=O)cc(SCC(=O)Nc2ccccc2N2CCN(C)CC2)c2ccccc21	-0.022	-0.044	4	1	8	-15	.	.
CCn1cc(C(=O)N2CCOCC2)c(=O)c2cc(S(=O)(=O)N(C)C3CCCCC3)ccc21	0.065	-0.12	-5	0	-9	18	.	.
CCn1c(SCc2nc3ccccc3s2)nnc1-c1cccs1	-0.098	2.2	-18	0	49	33	.	.
COc1ccccc1NC(=O)CN(Cc1ccco1)C(=O)c1ccc(-n2nc(C)cc2C)cc1	0.18	5.9*	16	0	5	-4	-17	?
O=C(CN(C(=O)CNS(=O)(=O)c1ccccc1)C1CCCC1)NCC1CCCO1 (stereo not given)	0.66	-0.14	-5	0	15	-11	.	.
CC(C)c1c(O)nc(SCC(=O)Nc2ccc3c(c2)CCC3)[nH]c1=O	-0.013	0.16	12	0	14	7	.	.
O=c1[nH]c(N2CCCCC2)nc2c1CCCC2	-1	-0.008	-7	0	-3	-5	.	.
CN(Cc1cccs1)c1ncnc2sccc12	-0.37	2.6*	55	-1	8	-13	-3.4	-87*
COCCNC(=O)C(c1ccc(C)o1)N(Cc1ccc(OC)cc1)C(=O)Cn1nnc2ccccc21 (stereo not given)	0.35	0.64	-15	0	8	2	.	.
Cc1cc(NC(=O)CN2CCCC2c2nc3ccccc3s2)no1 (stereo not given)	0.038	-0.61	-5	0	-16	-17	.	.
SMILES	M1 antagonist	M1 ag	S1P1 ag-PAM	S1P3 ag	SF-1 act	RORA act	M1 ag confirm	M4 ag counter
CCOC(=O)C1CCCN(c2c(NCc3ccco3)c(=O)c2=O)C1 (stereo not given)	-1.1	6.1*	-13	-1	2	-10	-5	-30
O=C(NCCc1cccc(Cl)c1)c1cccnc1	-4.4*	11*	-4	-2	10	24	-1.5	-21
N=c1c(C(=O)NCc2ccco2)cc2c(=O)n3ccccc3nc2n1CCc1ccccc1	0.5	9.6*	-111	1	-8	-18	39	3.6
CCOC(=O)C1CCN(Cc2c(F)cccc2Cl)CC1	0.13	-0.75	.	-1	-11	-17	.	.
COc1ccc(OC)c(NC(=O)C2CC(C)=C(C)CC2C(=O)O)c1 (stereo not given)	0.066	0.58	-23	0	12	11	.	.
CCOc1ccc2[nH]c(=O)c(CN(Cc3cccs3)Cc3nnnn3C(C)(C)CC)cc2c1	0.77	0.92	9	0	24	36	.	.
Fc1ccc(CNc2ncnc3c2cnn3-c2ccccc2)cc1	0.42	0.4	-30	-1	42	8	.	.
Cn1c(=O)c2c(nc(CN3CCOCC3)n2CCCO)n(C)c1=O	0	-0.23	.	.	-4	14	.	.
Cc1ccc2c(c1)-c1c(cnn1CC(=O)N1CCCN(Cc3ccccc3F)C1)CO2	0.05	3.4*	-10	0	-11	-19	?	-36
Cc1cc(=O)n2nc(N3CCCC(C(=O)N4CCOCC4)C3)sc2n1 (stereo not given)	0.1	-0.69	1	0	2	-14	.	.
